Values after ≈ are worked out from the molar mass of the structure shown. Active and inactive are the calls of the source. No cut-off for these calls is given here.
How the values were obtained:
[1] = test system: Staphylococcus epidermidis; test: Antimicrobial activity against Staphylococcus epidermidis MTCC 3615 assessed as zone of inhibition at 1 mg/disc after 24 hrs incubation by disc diffusion assay; assay type: functional
Outline: (§1)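 Inocula grown in Mueller Hinton broth for 24 h at 37 °C and swabbed onto Mueller Hinton agar. Discs carried 1 mg compound each and stood 30 min at room temperature before 24 h incubation at 37 °C. Solvent as negative control. Inhibition zones recorded in mm; experiment done twice.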

[2] = test system: Staphylococcus aureus; test: Antimicrobial activity against Staphylococcus aureus MTCC 96 assessed as zone of inhibition at 1 mg/disc after 24 hrs incubation by disc diffusion assay; assay type: functional; outline: as §1
[3] = test system: Staphylococcus aureus; test: Antimicrobial activity against methicillin-resistant Staphylococcus aureus assessed as zone of inhibition at 1 mg/disc after 24 hrs incubation by disc diffusion assay; assay type: functional
Outline: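 Inoculum grown in Mueller Hinton broth 24 h at 37°C, swabbed onto Mueller Hinton agar and dried 10 min. Discs loaded at 1 mg/disc, then 30 min at room temperature for diffusion. Plates incubated 24 h at 37°C. Solvent negative control; streptomycin positive control. Zone of inhibition read in mm; experiment done twice.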

[4] = test system: Micrococcus luteus; test: Antimicrobial activity against Micrococcus luteus MTCC 106 assessed as zone of inhibition at 1 mg/disc after 24 hrs incubation by disc diffusion assay; assay type: functional; outline: as §1
[5] = test system: Klebsiella aerogenes; test: Antimicrobial activity against Enterobacter aerogenes MTCC 111 assessed as zone of inhibition at 1 mg/disc after 24 hrs incubation by disc diffusion assay; assay type: functional; outline: as §1
[6] = test system: Salmonella typhimurium; test: Antimicrobial activity against Salmonella typhimurium MTCC 1251 assessed as zone of inhibition at 1 mg/disc after 24 hrs incubation by disc diffusion assay; assay type: functional, Salmonella enterica subsp. enterica serovar Typhimurium; outline: as §1
[7] = test system: Klebsiella pneumoniae; test: Antimicrobial activity against Klebsiella pneumonia MTCC 109 assessed as zone of inhibition at 1 mg/disc after 24 hrs incubation by disc diffusion assay; assay type: functional; outline: as §1
[8] = test system: Proteus vulgaris; test: Antimicrobial activity against Proteus vulgaris MTCC 1771 assessed as zone of inhibition at 1 mg/disc after 24 hrs incubation by disc diffusion assay; assay type: functional; outline: as §1
[9] = test system: Shigella flexneri; test: Antimicrobial activity against Shigella flexneri MTCC 1457 assessed as zone of inhibition at 1 mg/disc after 24 hrs incubation by disc diffusion assay; assay type: functional; outline: as §1
[10] = test system: Candida albicans; test: Antifungal activity against Candida albicans MTCC 227 assessed as zone of inhibition at 1 mg/disc after 48 hrs incubation by disc diffusion assay; assay type: functional
Outline: (§2)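 Disc diffusion on Mueller Hinton agar with swabbed cultures, 1 mg compound per disc. Discs stood 30 min at room temperature for diffusion, then plates incubated 48 h at 28 °C. Solvent as negative control. Yeast pre-grown in Sabouraud dextrose broth at 28 °C for 48-72 h; filamentous fungal spores came from SDA slants grown 10 days at 28 °C. Zone diameters in mm; run twice.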

[11] = test system: Malassezia pachydermatis; test: Antifungal activity against Malassezia pachydermatis assessed as zone of inhibition at 1 mg/disc after 48 hrs incubation by disc diffusion assay; assay type: functional; outline: as §2
[12] = test system: Staphylococcus aureus; test: Antimicrobial activity against Staphylococcus aureus MTCC 96 assessed as absence of visible growth after 48 to 72 hrs; assay type: functional
[13] = test system: Staphylococcus aureus; test: Antimicrobial activity against methicillin-resistant Staphylococcus aureus assessed as absence of visible growth after 48 to 72 hrs; assay type: functional
Outline: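 Broth two-fold serial dilution in 96-well plates, 1000 to 7.81 µg/mL, compound dissolved in DMSO (2%). Inoculum grown in Mueller Hinton broth 24 h at 37°C. Streptomycin positive control. 5 µl of tested broth plated on MHA; MIC is the lowest concentration inhibiting visible growth on agar.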

[14] = test system: Micrococcus luteus; test: Antimicrobial activity against Micrococcus luteus MTCC 106 assessed as absence of visible growth after 48 to 72 hrs; assay type: functional
[15] = test system: Klebsiella aerogenes; test: Antimicrobial activity against Enterobacter aerogenes MTCC 111 assessed as absence of visible growth after 48 to 72 hrs; assay type: functional
[16] = test system: Salmonella typhimurium; test: Antimicrobial activity against Salmonella typhimurium MTCC 1251 assessed as absence of visible growth after 48 to 72 hrs; assay type: functional, Salmonella enterica subsp. enterica serovar Typhimurium; settings: Salmonella enterica
[17] = test system: Proteus vulgaris; test: Antimicrobial activity against Proteus vulgaris MTCC 1771 assessed as absence of visible growth after 48 to 72 hrs; assay type: functional
[18] = test system: Shigella flexneri; test: Antimicrobial activity against Shigella flexneri MTCC 1457 assessed as absence of visible growth after 24 hrs
[19] = test system: Klebsiella pneumoniae; test: Antimicrobial activity against Klebsiella pneumonia MTCC 109 assessed as absence of visible growth after 24 hrs
[20] = test system: Staphylococcus epidermidis; test: Antimicrobial activity against Staphylococcus epidermidis MTCC 3615 assessed as absence of visible growth after 24 hrs
[21] = test system: Staphylococcus epidermidis; test: Antimicrobial activity against Staphylococcus epidermidis MTCC 3615 assessed as absence of visible growth after 48 to 72 hrs; assay type: functional

## N#CC1=C(N)C2(C(=O)c3ccccc3C2=O)[C@@H](c2cccc3ccccc23)[C@@H]2CCCC=C12 (relative stereo)
[1]
  inhibition zone (IZ): 15 mm
[2]
  inhibition zone (IZ): 12 mm
[3]
  inhibition zone (IZ): 21 mm
[4]
  inhibition zone (IZ): 22 mm
[5]
  inhibition zone (IZ): 17 mm
[6]
  inhibition zone (IZ): 18 mm
[7]
  inhibition zone (IZ): 17 mm
[8]
  inhibition zone (IZ): 19 mm
[9]
  inhibition zone (IZ): 21 mm
[10]
  inhibition zone (IZ): 10 mm
[11]
  inhibition zone (IZ): 9 mm
[12]
  MIC: 250 µg/mL (≈ 581 µM)
[13]
  MIC: 62.5 µg/mL (≈ 145 µM)
[14]
  MIC: 62.5 µg/mL (≈ 145 µM)
[15]
  MIC: 125 µg/mL (≈ 290 µM)
[16]
  MIC: 125 µg/mL (≈ 290 µM)
[17]
  MIC: 125 µg/mL (≈ 290 µM)
[18]
  MIC: 62.5 µg/mL (≈ 145 µM)
[19]
  MIC: 125 µg/mL (≈ 290 µM)
[20]
  MIC: 125 µg/mL (≈ 290 µM)

## N#CC1=C(N)[C@]2(C(=O)Nc3ccccc32)[C@@H](c2ccc(Br)cc2)[C@@H]2CCCC=C12
[1]
  inhibition zone (IZ): 10 mm
[2]
  inhibition zone (IZ): 12 mm
[3]
  inhibition zone (IZ): 12 mm
[4]
  inhibition zone (IZ): 8 mm
[5]
  inhibition zone (IZ): 15 mm
[6]
  inhibition zone (IZ): 11 mm
[7]
  inhibition zone (IZ): 10 mm
[8]
  inhibition zone (IZ): 9 mm
[9]
  inhibition zone (IZ): 8 mm
[10]
  inhibition zone (IZ): 10 mm
[11]
  inhibition zone (IZ): 10 mm
[21]
  MIC: 500 µg/mL (≈ 1120 µM)
[12]
  MIC: 250 µg/mL (≈ 560 µM)
[13]
  MIC: 250 µg/mL (≈ 560 µM)
[14]
  MIC: 1000 µg/mL (≈ 2240 µM)
[15]
  MIC: 250 µg/mL (≈ 560 µM)
[16]
  MIC: 250 µg/mL (≈ 560 µM)
[17]
  MIC: 1000 µg/mL (≈ 2240 µM)
[18]
  MIC: 1000 µg/mL (≈ 2240 µM)
[19]
  MIC: 500 µg/mL (≈ 1120 µM)

## N#CC1=C(N)C2(C(=O)c3ccccc3C2=O)[C@@H](c2ccccc2F)[C@@H]2CCCC=C12 (relative stereo)
[1]
  inhibition zone (IZ): 14 mm
[2]
  inhibition zone (IZ): 14 mm
[3]
  inhibition zone (IZ): 13 mm
[4]
  inhibition zone (IZ): 15 mm
[5]
  inhibition zone (IZ): 12 mm
[6]
  inhibition zone (IZ): 10 mm
[7]
  inhibition zone (IZ): 16 mm
[8]
  inhibition zone (IZ): 12 mm
[9]
  inhibition zone (IZ): 14 mm
[10]
  inhibition zone (IZ): 10 mm
[11]
  inhibition: inactive
[12]
  MIC: 250 µg/mL (≈ 627 µM)
[13]
  MIC: 250 µg/mL (≈ 627 µM)
[14]
  MIC: 250 µg/mL (≈ 627 µM)
[15]
  MIC: 250 µg/mL (≈ 627 µM)
[16]
  MIC: 500 µg/mL (≈ 1250 µM)
[17]
  MIC: 250 µg/mL (≈ 627 µM)
[18]
  MIC: 250 µg/mL (≈ 627 µM)
[19]
  MIC: 125 µg/mL (≈ 314 µM)
[20]
  MIC: 250 µg/mL (≈ 627 µM)

## Cc1ccc([C@H]2[C@@H]3CCCCC=C3C(C#N)=C(N)[C@]23C(=O)Nc2ccccc23)cc1
[1]
  inhibition zone (IZ): 14 mm
[2]
  inhibition zone (IZ): 13 mm
[3]
  inhibition zone (IZ): 15 mm
[4]
  inhibition zone (IZ): 13 mm
[5]
  inhibition zone (IZ): 12 mm
[6]
  inhibition zone (IZ): 16 mm
[7]
  inhibition zone (IZ): 12 mm
[8]
  inhibition zone (IZ): 12 mm
[9]
  inhibition zone (IZ): 11 mm
[10]
  inhibition zone (IZ): 9 mm
[11]
  inhibition zone (IZ): 8 mm
[12]
  MIC: 250 µg/mL (≈ 632 µM)
[13]
  MIC: 250 µg/mL (≈ 632 µM)
[14]
  MIC: 250 µg/mL (≈ 632 µM)
[15]
  MIC: 250 µg/mL (≈ 632 µM)
[16]
  MIC: 125 µg/mL (≈ 316 µM)
[17]
  MIC: 250 µg/mL (≈ 632 µM)
[18]
  MIC: 250 µg/mL (≈ 632 µM)
[19]
  MIC: 250 µg/mL (≈ 632 µM)
[20]
  MIC: 250 µg/mL (≈ 632 µM)

## N#CC1=C(N)C2(C(=O)c3ccccc3C2=O)[C@@H](c2ccoc2)[C@@H]2CCCC=C12 (relative stereo)
[1]
  inhibition zone (IZ): 12 mm
[2]
  inhibition zone (IZ): 14 mm
[3]
  inhibition zone (IZ): 13 mm
[4]
  inhibition zone (IZ): 18 mm
[5]
  inhibition zone (IZ): 15 mm
[6]
  inhibition zone (IZ): 10 mm
[7]
  inhibition zone (IZ): 12 mm
[8]
  inhibition zone (IZ): 15 mm
[9]
  inhibition zone (IZ): 14 mm
[10]
  inhibition zone (IZ): 13 mm
[11]
  inhibition zone (IZ): 12 mm
[12]
  MIC: 250 µg/mL (≈ 675 µM)
[13]
  MIC: 250 µg/mL (≈ 675 µM)
[14]
  MIC: 125 µg/mL (≈ 337 µM)
[15]
  MIC: 250 µg/mL (≈ 675 µM)
[16]
  MIC: 500 µg/mL (≈ 1350 µM)
[17]
  MIC: 250 µg/mL (≈ 675 µM)
[18]
  MIC: 250 µg/mL (≈ 675 µM)
[19]
  MIC: 250 µg/mL (≈ 675 µM)
[20]
  MIC: 250 µg/mL (≈ 675 µM)

## N#CC1=C(N)C2(C(=O)c3ccccc3C2=O)[C@@H](c2cccs2)[C@@H]2CCCC=C12 (relative stereo)
[1]
  inhibition zone (IZ): 12 mm
[2]
  inhibition zone (IZ): 10 mm
[3]
  inhibition zone (IZ): 18 mm
[4]
  inhibition zone (IZ): 10 mm
[5]
  inhibition zone (IZ): 15 mm
[6]
  inhibition zone (IZ): 16 mm
[7]
  inhibition zone (IZ): 14 mm
[8]
  inhibition zone (IZ): 22 mm
[9]
  inhibition zone (IZ): 24 mm
[10]
  inhibition zone (IZ): 10 mm
[11]
  inhibition zone (IZ): 11 mm
[12]
  MIC: 250 µg/mL (≈ 647 µM)
[13]
  MIC: 125 µg/mL (≈ 323 µM)
[14]
  MIC: 250 µg/mL (≈ 647 µM)
[15]
  MIC: 250 µg/mL (≈ 647 µM)
[16]
  MIC: 125 µg/mL (≈ 323 µM)
[17]
  MIC: 62.5 µg/mL (≈ 162 µM)
[18]
  MIC: 62.5 µg/mL (≈ 162 µM)
[19]
  MIC: 250 µg/mL (≈ 647 µM)
[20]
  MIC: 250 µg/mL (≈ 647 µM)

## N#CC1=C(N)C2(C(=O)c3ccccc3C2=O)[C@@H](c2ccccc2F)[C@@H]2CCC=C12 (relative stereo)
[1]
  inhibition zone (IZ): 17 mm
[2]
  inhibition zone (IZ): 14 mm
[3]
  inhibition zone (IZ): 16 mm
[4]
  inhibition zone (IZ): 12 mm
[5]
  inhibition zone (IZ): 15 mm
[6]
  inhibition zone (IZ): 12 mm
[7]
  inhibition zone (IZ): 15 mm
[8]
  inhibition zone (IZ): 14 mm
[9]
  inhibition zone (IZ): 10 mm
[10]
  inhibition: inactive
[11]
  inhibition: inactive
[12]
  MIC: 250 µg/mL (≈ 650 µM)
[13]
  MIC: 125 µg/mL (≈ 325 µM)
[14]
  MIC: 250 µg/mL (≈ 650 µM)
[15]
  MIC: 250 µg/mL (≈ 650 µM)
[16]
  MIC: 250 µg/mL (≈ 650 µM)
[17]
  MIC: 250 µg/mL (≈ 650 µM)
[18]
  MIC: 250 µg/mL (≈ 650 µM)
[19]
  MIC: 250 µg/mL (≈ 650 µM)
[20]
  MIC: 125 µg/mL (≈ 325 µM)

Reference: ChEMBL document CHEMBL3286367, “Synthesis of new class of spirocarbocycle derivatives by multicomponent domino reaction and their evaluation for antimicrobial, anticancer activity and molecular docking studies” (2014)
